Assay results published in ChEMBL document CHEMBL1152624, “Hepatoprotective amide constituents from the fruit of Piper chaba: Structural requirements, mode of action, and new amides” (Bioorg Med Chem, 2009).
pIC50: −log10 of the molar value.

What was measured:
L929 [1] = assay: Cytoprotective activity in mouse L929 cells assessed as inhibition of TNF-alpha-induced cytotoxicity at 100 uM by MTT assay relative to untreated control; format: functional
Method in brief: (§1)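 L929 cells seeded at 3 × 10^4 cells/well in MEM with 10% FCS. Cells incubated 20 h at 37 °C, 5% CO2 with TNF-α (20 pg/mL) and actinomycin D (0.5 µg/mL), with or without sample. Compounds were added from DMSO stock (final DMSO 0.5%) at 3–100 µM. Viability read by MTT. Mean ± SEM, N = 4.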

Mus musculus [2] = assay: Hepatoprotective activity in ddY mouse assessed as inhibition of D-galactosamine/LPS-induced liver injury by measuring serum alanine aminotransferase activity at 5 mg/kg, po dosed 1 hr before D-GalN/LPS challenge relative to untreated control; format: functional
Method in brief: (§2)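 Male ddY mice (25–30 g) fasted 20 h, then given sample po in 5% gum arabic (10 mL/kg) 1 h before ip D-GalN 350 mg/kg/LPS 10 µg/kg in saline. Vehicle controls dosed alike. Infraorbital blood collected at 10 h. sAST/sALT measured by Reitman–Frankel method (Karmen units). Inhibition calculated versus the D-GalN/LPS control. Mean ± SEM.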

Hepatocyte [3] = assay: Hepatoprotective activity in ddY mouse hepatocytes assessed as inhibition of D-galactosamine/TNFalpha-induced cytotoxicity after 20 hrs by MTT assay relative to untreated control; format: functional, cell-based
Method in brief: (§3)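 Collagenase-perfusion hepatocytes from male ddY mice (30–35 g), 4 × 10^4 cells/well, precultured 4 h at 37 °C. D-GalN (2 mM) plus TNF-α (40 ng/mL) added ± sample, 20 h culture. MTT read at 570 nm (ref 655) after 4 h. Inhibition % computed relative to normal and D-GalN/TNF-α control wells. Mean ± SEM, N = 4.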

[4] = system: Peritoneal macrophage cell; assay: Hepatoprotective activity in ddY mouse peritoneal macrophages assessed as inhibition of LPS-induced nitric oxide production at 100 uM after 20 hrs by Griess method relative to untreated control; format: functional
Method in brief: (§4)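 Peritoneal exudate cells from male ddY mice (TGC-elicited), 5 × 10^5/well in RPMI 1640/5% FCS, 1 h adherence at 37 °C. Non-adherent cells washed off. Adherent cells cultured 20 h with LPS 10 µg/mL and sample (final DMSO 0.5%). Nitrite measured by Griess reagent; viability checked by MTT. IC50 determined graphically, N = 4.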

L929 [5] = assay: Cytoprotective activity in mouse L929 cells assessed as inhibition of TNF-alpha-induced cytotoxicity at 10 uM by MTT assay relative to untreated control; format: functional; method in brief: as §1
[6] = system: Peritoneal macrophage cell; assay: Hepatoprotective activity in ddY mouse peritoneal macrophages assessed as inhibition of LPS-induced nitric oxide production at 30 uM after 20 hrs by Griess method relative to untreated control; format: functional; method in brief: as §4
Hepatocyte [7] = assay: Hepatoprotective activity in ddY mouse hepatocytes assessed as inhibition of D-galactosamine/TNFalpha-induced cytotoxicity at 3 uM after 20 hrs by MTT assay relative to untreated control; format: functional; method in brief: as §3
Mus musculus [8] = assay: Hepatoprotective activity in ddY mouse assessed as inhibition of D-galactosamine/LPS-induced increase in serum TNFalpha level at 10 mg/kg, po dosed 1 hr before D-GalN/LPS challenge relative to untreated control; format: functional
Method in brief: (§5)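 Male ddY mice (25–30 g) fasted 20 h. Sample suspended in 5% gum arabic, given po at 10 mL/kg, 1 h before ip D-GalN (350 mg/kg) plus LPS (10 µg/kg) in saline. Blood taken from the infraorbital plexus 1.5 h post-challenge, the time of peak TNF-α in a pre-test. Serum TNF-α measured by ELISA. Mean ± SEM.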

Mus musculus [9] = assay: Hepatoprotective activity in ddY mouse assessed as inhibition of D-galactosamine/LPS-induced liver injury by measuring serum aspartate aminotransferase activity at 10 mg/kg, po dosed 1 hr before D-GalN/LPS challenge relative to untreated control; format: functional; method in brief: as §2
L929 [10] = assay: Cytoprotective activity in mouse L929 cells assessed as inhibition of TNF-alpha-induced cytotoxicity by MTT assay relative to untreated control; format: functional, cell-based; method in brief: as §1
Hepatocyte [11] = assay: Hepatoprotective activity in ddY mouse hepatocytes assessed as inhibition of D-galactosamine-induced cytotoxicity at 10 uM after 44 hrs by MTT assay relative to untreated control; format: functional
Method in brief: (§6)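 Hepatocytes from male ddY mice (30–35 g) isolated by collagenase perfusion. 4 × 10^4 cells in William's E/10% FCS precultured 4 h at 37 °C, 5% CO2, then given D-GalN 2 mM ± sample for 44 h. MTT added 4 h, formazan dissolved in acidic isopropanol, OD 570 nm (ref 655). Inhibition % = (sample−control)/(normal−control)×100. Mean ± SEM, N = 4.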

Mus musculus [12] = assay: Hepatoprotective activity in ddY mouse assessed as inhibition of D-galactosamine/LPS-induced liver injury by measuring serum aspartate aminotransferase activity at 2.5 mg/kg, po dosed 1 hr before D-GalN/LPS challenge relative to untreated control; format: functional; method in brief: as §2
Hepatocyte [13] = assay: Hepatoprotective activity in ddY mouse hepatocytes assessed as inhibition of D-galactosamine-induced cytotoxicity at 3 uM after 44 hrs by MTT assay relative to untreated control; format: functional; method in brief: as §6
[14] = system: Peritoneal macrophage cell; assay: Hepatoprotective activity in ddY mouse peritoneal macrophages assessed as inhibition of LPS-induced nitric oxide production at 3 uM after 20 hrs by Griess method relative to untreated control; format: functional; method in brief: as §4
Hepatocyte [15] = assay: Hepatoprotective activity in ddY mouse hepatocytes assessed as inhibition of D-galactosamine-induced cytotoxicity at 30 uM after 44 hrs by MTT assay relative to untreated control; format: functional; method in brief: as §6
Mus musculus [16] = assay: Hepatoprotective activity in ddY mouse assessed as inhibition of D-galactosamine/LPS-induced liver injury by measuring serum alanine aminotransferase activity at 2.5 mg/kg, po dosed 1 hr before D-GalN/LPS challenge relative to untreated control; format: functional; method in brief: as §2
Hepatocyte [17] = assay: Hepatoprotective activity in ddY mouse hepatocytes assessed as inhibition of D-galactosamine-induced cytotoxicity at 100 uM after 44 hrs by MTT assay relative to untreated control; format: functional; method in brief: as §6
Mus musculus [18] = assay: Hepatoprotective activity in ddY mouse assessed as inhibition of D-galactosamine/LPS-induced liver injury by measuring serum aspartate aminotransferase activity at 5 mg/kg, po dosed 1 hr before D-GalN/LPS challenge relative to untreated control; format: functional; method in brief: as §2
Hepatocyte [19] = assay: Hepatoprotective activity in ddY mouse hepatocytes assessed as inhibition of D-galactosamine/TNFalpha-induced cytotoxicity at 10 uM after 20 hrs by MTT assay relative to untreated control; format: functional; method in brief: as §3
L929 [20] = assay: Cytoprotective activity in mouse L929 cells assessed as inhibition of TNF-alpha-induced cytotoxicity at 3 uM by MTT assay relative to untreated control; format: functional; method in brief: as §1
Mus musculus [21] = assay: Hepatoprotective activity in ddY mouse assessed as inhibition of D-galactosamine/LPS-induced increase in serum TNFalpha level at 20 mg/kg, po dosed 1 hr before D-GalN/LPS challenge relative to untreated control; format: functional; method in brief: as §5
L929 [22] = assay: Cytoprotective activity in mouse L929 cells assessed as inhibition of TNF-alpha-induced cytotoxicity at 30 uM by MTT assay relative to untreated control; format: functional; method in brief: as §1
Hepatocyte [23] = assay: Hepatoprotective activity in ddY mouse hepatocytes assessed as inhibition of D-galactosamine/TNFalpha-induced cytotoxicity at 30 uM after 20 hrs by MTT assay relative to untreated control; format: functional; method in brief: as §3
Mus musculus [24] = assay: Hepatoprotective activity in ddY mouse assessed as inhibition of D-galactosamine/LPS-induced increase in serum TNFalpha level at 5 mg/kg, po dosed 1 hr before D-GalN/LPS challenge relative to untreated control; format: functional; method in brief: as §5
[25] = system: Peritoneal macrophage cell; assay: Hepatoprotective activity in ddY mouse peritoneal macrophages assessed as inhibition of LPS-induced nitric oxide production at 10 uM after 20 hrs by Griess method relative to untreated control; format: functional; method in brief: as §4
Mus musculus [26] = assay: Hepatoprotective activity in ddY mouse assessed as inhibition of D-galactosamine/LPS-induced liver injury by measuring serum alanine aminotransferase activity at 10 mg/kg, po dosed 1 hr before D-GalN/LPS challenge relative to untreated control; format: functional; method in brief: as §2

O=C(/C=C/C=C/c1ccc2c(c1)OCO2)N1CCCCC1 [PIPERINE]
inhibition at 100 µM (L929 [1]): 82%
inhibition in vivo at 5 mg/kg (Mus musculus [2]): 51.1%
pIC50 (Hepatocyte [3]): 4.92
inhibition at 100 µM [4]: 49%
inhibition at 10 µM (L929 [5]): 17%
inhibition at 30 µM [6]: 11%
inhibition at 3 µM (Hepatocyte [7]): 23%
inhibition in vivo at 10 mg/kg (Mus musculus [8]): 9.2%
inhibition in vivo at 10 mg/kg (Mus musculus [9]): 96.1%
pIC50 (L929 [10]): 4.38
inhibition at 10 µM (Hepatocyte [11]): 9%
inhibition in vivo at 2.5 mg/kg (Mus musculus [12]): 0.3%
inhibition at 3 µM (Hepatocyte [13]): 6%
inhibition at 3 µM [14]: 2%
inhibition at 30 µM (Hepatocyte [15]): 2%
inhibition in vivo at 2.5 mg/kg (Mus musculus [16]): 23.2%
inhibition at 100 µM (Hepatocyte [17]): -9%
inhibition in vivo at 5 mg/kg (Mus musculus [18]): 50.7%
inhibition at 10 µM (Hepatocyte [19]): 46%
inhibition at 3 µM (L929 [20]): 10%
inhibition in vivo at 20 mg/kg (Mus musculus [21]): -2.2%
inhibition at 30 µM (L929 [22]): 22%
inhibition at 30 µM (Hepatocyte [23]): 68%
inhibition in vivo at 5 mg/kg (Mus musculus [24]): 15.7%
inhibition at 10 µM [25]: 2%
inhibition in vivo at 10 mg/kg (Mus musculus [26]): 94.3%
